From ChEMBL document CHEMBL1128579, “The role of charge in polyamine analogue recognition” (J Med Chem, 1995)

Legend:
L1210 [1] = assay: Impact (30 uM) on polyamine(Put) pools in L1210 cells, expressed relative to untreated controls (control = 100%).; format: functional, Mus musculus
How it was run: (§1)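 Logarithmic-phase murine L1210 cells grown 48 h with analogue at the stated concentration. Cells washed twice in cold RPMI-1640 and extracted with 0.6 N perchloric acid; supernatants held at -20 °C, then analysed by HPLC. Put, Spd and Spm given relative to untreated controls (100%); intracellular analogue given as pmol/10^6 cells.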

L1210 [2] = assay: Impact (30 uM) on polyamine(Spd) pools in L1210 cells, expressed relative to untreated controls (control = 100%).; format: functional, Mus musculus; how it was run: as §1
L1210 [3] = assay: Impact (30 uM) on polyamine(Spm) pools in L1210 cells, expressed relative to untreated controls (control = 100%).; format: functional, Mus musculus; how it was run: as §1
[4] = molecular target: T1, Ornithine decarboxylase (Mus musculus) (UniProt P00860); assay: Impact on polyamine biosynthetic enzyme, Ornithine decarboxylase in L1210 cells treated with the compound for 4 hr.; format: cell-based; design: concentration or dose not given beside the values
T1 sequence (whole entry): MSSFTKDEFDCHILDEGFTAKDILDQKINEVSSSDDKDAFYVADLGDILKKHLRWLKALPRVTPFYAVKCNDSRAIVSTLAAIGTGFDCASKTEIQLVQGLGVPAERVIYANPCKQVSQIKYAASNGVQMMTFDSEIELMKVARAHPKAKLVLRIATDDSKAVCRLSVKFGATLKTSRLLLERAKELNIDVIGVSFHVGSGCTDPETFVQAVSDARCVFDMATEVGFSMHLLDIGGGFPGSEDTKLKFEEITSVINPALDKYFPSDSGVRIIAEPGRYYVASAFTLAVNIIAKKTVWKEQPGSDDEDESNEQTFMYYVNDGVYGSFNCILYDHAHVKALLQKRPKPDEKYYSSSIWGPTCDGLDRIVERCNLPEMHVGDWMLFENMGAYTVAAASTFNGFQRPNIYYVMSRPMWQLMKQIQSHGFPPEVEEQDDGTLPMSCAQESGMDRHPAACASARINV
How it was run: (§2)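 L1210 cells treated with analogue: 4 h for ODC, 6 h for AdoMetDC, 48 h for SSAT. ODC and AdoMetDC measured as 14CO2 released from [14C]carboxyl-labeled L-ornithine or S-adenosyl-L-methionine. SSAT measured as [14C]acetylspermidine formed from SPD and [14C]acetyl-CoA. Triplicate runs, each with untreated and positive controls (10 μM DENSPM for ODC and AdoMetDC). Activity given as % of untreated control.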

L1210 [5] = assay: Inhibitory concentration against L1210 cells on 96h incubation.; format: functional, cell-based; conditions: Mus musculus, L1210, 96 h
How it was run: (§3)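 Murine L1210 leukemia cells in suspension in RPMI-1640 with 10% NuSerum, HEPES-MOPS and 1 mM aminoguanidine, 37 °C, 5% CO2. Log-phase cultures at (0.5-1.0) × 10^5 cells/mL treated with filtered aqueous analogue for 48 h, then reseeded and grown a further 48 h. Cells counted by Coulter counter. IC50 is the concentration giving 50% of control growth, corrected for initial inoculum.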

[6] = molecular target: Spermidine/spermine N(1)-acetyltransferase (SAT) (Mus musculus) (UniProt Q6P8J2+P48026); assay: Impact on polyamine biosynthetic enzyme Spermidine N-acetyl-transferase in L1210 cells treated with the compound for 48 hr.; format: cell-based; design: concentration or dose not given beside the values; how it was run: as §2
L1210 [7] = assay: Level (30 uM) in L1210 cells.; format: functional, Mus musculus; how it was run: as §1
L1210 [8] = assay: Impact on polyamine biosynthetic enzyme, S-adenosyl-L-methionine decarboxylase in L1210 cells treated with the compound for 6 hr.; format: cell-based; design: concentration or dose not given beside the values; how it was run: as §2
L1210 [9] = assay: Impact (100 uM) on polyamine(Spd) pools in L1210 cells, expressed relative to untreated controls (control = 100%).; format: functional, Mus musculus; how it was run: as §1
[10] = Titrimetrically measured pKa1 value of the compound; format: physicochemical; conditions: read-out: pKa1
How it was run: (§4)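 pKa values determined by titration; relative abundance of each ionic species then calculated for pH 7.4.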

L1210 [11] = assay: Impact (100 uM) on polyamine(Spm) pools in L1210 cells, expressed relative to untreated controls (control = 100%).; format: functional, Mus musculus; how it was run: as §1
L1210 [12] = assay: Impact (100 uM) on polyamine(Put) pools in L1210 cells, expressed relative to untreated controls (control = 100%).; format: functional, Mus musculus; how it was run: as §1
[13] = Titrimetrically measured pKa2 value of the compound; format: physicochemical; conditions: read-out: pKa2; how it was run: as §4
[14] = Titrimetrically measured pKa3 value of the compound; format: physicochemical; conditions: read-out: pKa3; how it was run: as §4
L1210 [15] = assay: Inhibitory concentration against L1210 cells on 96 hr incubation.; format: functional, cell-based; conditions: Mus musculus, L1210, 96 h; how it was run: as §3
[16] = Titrimetrically measured pKa4 value of the compound; format: physicochemical; conditions: read-out: pKa4; how it was run: as §4
L1210 [17] = assay: Concentration inhibiting radiolabeled spermidine transport in L1210 cells.; format: functional, cell-based, Mus musculus
How it was run: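 Competition with [3H]- or [14C]spermidine uptake into L1210 leukemia cells. Cells incubated 20 min at 37 °C in RPMI-1640 with 1, 2, 4, 6, 8 and 10 μM radiolabeled SPD, alone or plus 10, 25 or 50 μM analogue. Cells pelleted at 0–4 °C, washed with cold medium containing 1 μM SPD, NaOH-dissolved, then scintillation counted. Ki taken from Lineweaver–Burk plots as simple competitive inhibition.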

L1210 [18] = assay: Impact (2 uM) on polyamine(Spd) pools in L1210 cells, expressed relative to untreated controls (control = 100%).; format: functional, Mus musculus; how it was run: as §1
L1210 [19] = assay: Level (2 uM) in L1210 cells.; format: functional, Mus musculus; how it was run: as §1
L1210 [20] = assay: Impact (2 uM) on polyamine(Spm) pools in L1210 cells, expressed relative to untreated controls (control = 100%).; format: functional, Mus musculus; how it was run: as §1
L1210 [21] = assay: Impact (2 uM) on polyamine(Put) pools in L1210 cells, expressed relative to untreated controls (control = 100%).; format: functional, Mus musculus; how it was run: as §1
L1210 [22] = assay: Level (100 uM) in L1210 cells.; format: functional, Mus musculus; how it was run: as §1

Chain of Spermidine/spermine N(1)-acetyltransferase (SAT) (Mus musculus) (P48026 whole entry, looked up): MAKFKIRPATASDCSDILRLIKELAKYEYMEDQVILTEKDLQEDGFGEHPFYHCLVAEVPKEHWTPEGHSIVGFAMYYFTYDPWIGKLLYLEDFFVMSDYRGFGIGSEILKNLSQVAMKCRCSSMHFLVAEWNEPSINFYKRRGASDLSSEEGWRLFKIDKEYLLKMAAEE
Chain of Spermidine/spermine N(1)-acetyltransferase (SAT) (Mus musculus) (Q6P8J2 whole entry, looked up): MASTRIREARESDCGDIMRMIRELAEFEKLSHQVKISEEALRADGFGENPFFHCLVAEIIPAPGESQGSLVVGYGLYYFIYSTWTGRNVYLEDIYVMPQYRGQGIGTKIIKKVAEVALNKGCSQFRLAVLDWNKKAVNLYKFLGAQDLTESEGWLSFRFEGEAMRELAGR

## CCNCCCNCCCCNCCCNCC [BIS(ETHYL)SPERMINE]
L1210 [1]
  Polyamine pools: 0%
L1210 [2]
  Polyamine pools: 0%
L1210 [3]
  Polyamine pools: 22%
[4]
  Control: 3%
L1210 [5]
  IC50: 0.2 µM
[6]
  Control: 460%
L1210 [7]
  Analogue level: 1780 pM (10e6*cells)-1
L1210 [8]
  Control: 28%

## c1cc(CCNCCCCNCCc2ccncc2)ccn1
L1210 [9]
  Polyamine pools: 85%
[10]
  pKa: 9.81
L1210 [11]
  Polyamine pools: 96%
L1210 [12]
  Polyamine pools: 124%
[13]
  pKa: 8.85
[14]
  pKa: 5.69
L1210 [15]
  IC50: > 100 µM
[4]
  Control: 100%
[16]
  pKa: 4.93
[6]
  Control: 140%
L1210 [8]
  Control: 100%
L1210 [17]
  Ki: > 500 µM

## C(CCNCC1CCNCC1)CNCC1CCNCC1
L1210 [18]
  Polyamine pools: 5%
[10]
  pKa: 10.9
L1210 [19]
  Analogue level: 2518 pM (10e6*cells)-1
[13]
  pKa: 10.7
[14]
  pKa: 9.43
L1210 [15]
  IC50: 0.1 µM
[4]
  Control: 6%
[16]
  pKa: 8.45
[6]
  Control: 325%
L1210 [20]
  Polyamine pools: 50%
L1210 [8]
  Control: 39%
L1210 [21]
  Polyamine pools: 0%
L1210 [17]
  Ki: 4.9 µM

## NCCCNCCCCNCCCN [SPERMINE]
[10]
  pKa: 10.9
[13]
  pKa: 10.1
[14]
  pKa: 8.82
[16]
  pKa: 7.95

## FC(F)(F)CNCCCNCCCCNCCCNCC(F)(F)F
L1210 [9]
  Polyamine pools: 103%
[10]
  pKa: 10.5
L1210 [11]
  Polyamine pools: 108%
L1210 [12]
  Polyamine pools: 103%
[13]
  pKa: 9.41
[14]
  pKa: 4.81
[4]
  Control: 100%
L1210 [5]
  IC50: > 100 µM
[16]
  pKa: 4.09
[6]
  Control: 97%
L1210 [22]
  Analogue level: <20 pM (10e6*cells)-1
L1210 [8]
  Control: 100%
L1210 [17]
  Ki: 285 µM

## c1cc(CNCCCCNCc2ccncc2)ccn1
L1210 [9]
  Polyamine pools: 95%
[10]
  pKa: 9.23
L1210 [11]
  Polyamine pools: 99%
L1210 [12]
  Polyamine pools: 87%
[13]
  pKa: 7.64
[14]
  pKa: 4.43
L1210 [15]
  IC50: 80 µM
[4]
  Control: 90%
[16]
  pKa: 3.77
[6]
  Control: 87%
L1210 [8]
  Control: 100%
L1210 [17]
  Ki: > 500 µM
